# The list is not random: actives were taken first. Their share in the collection is about 3.4%.
# MC4R barr agon = human MC4R agonism via beta-arrestin; P32245; U2OS MC4R beta-arrestin complementation, luminescence; percent of melanotan II response, DMSO zero; activation, % at 8.9 µM; hit rate 0.98% among 360,000;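 active = activation above a per-plate cutoff, the mean activation of sample wells on that plate plus 3 SD, cut at about 8% in these data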
# TMEM16A act = mouse TMEM16A channel activation, primary screen. Q8BHY3. hit rate 0.3% among 340,000. HEK293 TMEM16A/YFP-H148Q/I152L, iodide quench fluorescence; hits give low values. AID 623877. B-score at 10 µM;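 active = fluorescence-ratio B-score plate-corrected deviation score at least 3 library SD below zero, with starting fluorescence score within 5 deviations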;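 also: channel opened by trigger with iodide after compound preincubation; score built on the fluorescence ratio of max minus min over baseline; more negative score means more quench and so TMEM16A activation or potentiation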
# ANO1 block = inhibitors of mouse TMEM16A calcium-activated chloride channel | Q8BHY3 | HEK293 TMEM16A/YFP iodide influx fluorescence, ionomycin | normalized B-score (activity score, 25-100; higher = stronger inhibition) at 10 µM | hit rate 1.2% among 310,000 | AID 588511;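 active = ratio plate-corrected score three or more library SD toward inhibition, starting fluorescence score within five deviations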;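 also: score derived from kinetic fluorescence span divided by baseline fluorescence per well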
# beta cell repl = induces beta-cell replication in MIN6 cells; AID 2380; proliferation, % at 10 µM; hit rate 0.29% among 330,000; MIN6 cells proliferation, ATPlite luminescence, 48 h; cells starved in 0.2% serum; 100% = growth in 10% serum;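 active = compounds whose signal lies at least 3.5 SD above the mean of all wells on their plate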;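 also: 0% = DMSO-treated cells in low-serum medium and 100% = 10% serum control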
# MC4R antag cAMP = antagonists of human melanocortin 4 receptor (MC4R) | P32245 | hit rate 0.48% among 360,000 | inhibition, % at 6.5 µM | MC4R-expressing cells, MTII-stimulated cAMP, LANCE TR-FRET;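 active = inhibition above its plate's cutoff, the mean of tested wells on that plate plus 3 SD, cut at about 29% in these data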;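 also: 0% = Melanotan II alone and 100% = Melanotan II plus saturating MCL0020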
#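 Material: human MC4R-expressing U2OS cells. Probe or stimulus: Melanotan II challenge. Dosing: 6.5 µM single dose. Times: 30-min compound, 1-h challenge, 1-h detection, room temperature. Technique: TR-FRET with Eu-cAMP and labeled anti-cAMP, 671 nm. Replication: singlicate.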
# m5-HT2A agonist = mouse HTR2A agonism via beta-arrestin recruitment. P35363. hit rate 0.66% among 360,000. CHO-K1 mHTR2A beta-arrestin complementation, luminescence; percent of 30 µM serotonin response. activation, % at 7.6 µM;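 active = activation above a run cutoff, the mean activation of all tested compounds plus 3 SD, cut at about 14% in these data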;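 also: 0% = plate median of compound wells and 100% = 30 µM serotonin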
# Numbers without * were called inactive; i = inactive; / = no result given.
SMILES,MC4R barr agon,TMEM16A act,ANO1 block,beta cell repl,MC4R antag cAMP,m5-HT2A agonist
COCc1c(C#N)c(NCc2cc(OC)c(OC)c(OC)c2)nc(C)c1[N+](=O)[O-],-0.6,i,25*,-1.9,-0.2,2.4
Cc1ccc(S(=O)(=O)N2[C@H](CC(=O)c3ccc(Cl)c(Cl)c3)OC[C@@H]2C)cc1,/,/,/,/,/,-8.1
O=C(NCC1CCCO1)c1ccccc1-c1nc(-c2ccc(F)cc2)no1 (stereo unspecified),0.2,i,100*,-0.3,-1.8,3.6
COc1cc(C(=O)OCC(=O)NCc2ccc(F)cc2)ccc1OCC(C)C,8.3*,i,i,-0.1,-8.2,3.0
CC(NC(=O)Cc1ccc(-c2ccccc2)cc1)c1ccccc1 (stereo unspecified),4.4,-17.6*,i,-5.0,3.6,-11.3
N=c1c2c(-c3ccccc3)c(-c3ccccc3)n(Cc3ccco3)c2ncn1Cc1ccccc1,-2.6,i,100*,-3.9,-2.7,-1.9
COc1ccc(C(NC(=O)C2CCN(CCOc3ccc(Cl)cc3)CC2)c2cccs2)cc1 (stereo unspecified),1.0,/,/,/,1.0,2.2
N#C/C(=C\c1ccc(N2CCOCC2)o1)C(=O)Nc1ccc(O)cc1,-2.0,i,i,-0.8,-35.1,-6.2
O=C(CN1N=C(c2ccccc2)CCC1=O)NCCN1CCc2ccccc2C1,-1.8,i,i,4.6*,11.7,-4.9
CCOC(=O)c1cnc(SCC(=O)Nc2cc(C(F)(F)F)ccc2N2CCOCC2)nc1N,-2.3,-7.12*,i,-0.5,3.3,2.6
Cc1ccc(CONS(=O)(=O)c2cc(C)ccc2C)cc1,8.2*,i,/,0.9,-2.6,0.8
CCCCC[C@H](C)N1C[C@H](COCc2ccccc2)Oc2cc(N3CCC[C@H]3COC)ccc2S1(=O)=O,/,/,/,/,/,-2.5
Oc1ccccc1C1=Nc2ccccc2N=C(c2ccco2)C1,8.5*,i,i,-1.1,1.1,-6.1
c1ccc(CC2CCN(c3ncnc4sccc34)CC2)cc1,-1.6,-39.9*,/,/,8.3,-1.1
Cc1ccc(-n2nc3c(=O)n(CC(=O)NCCc4cccs4)nc(C)c3c2C)cc1,-0.3,i,i,-4.5,9.4,-1.5
CC(NC(=O)COC(=O)Cc1ccc(Cl)cc1)c1ccccc1 (stereo unspecified),-1.1,i,/,-2.2,7.0,-2.1
CC(C)Oc1ccc(Cn2c(=O)sc3ccccc32)cc1,2.5,i,25*,-1.4,16.5,-4.8
CCC1(C)Cc2ccccc2-c2nc[nH]c(=O)c21 (stereo unspecified),1.0,i,i,-1.5,0.5,-0.6
CCOc1cccc(-c2c(C(=O)N/N=C(\C)c3cccnc3)nnn2-c2nonc2N)c1,-3.4,i,i,4.2,-1.9,2.6
COC(=O)c1sc2ncccc2c1OCc1ccccc1Cl,-0.9,i,i,4.1,15.9,-6.6
COc1ccc(S(=O)(=O)N2CCCCCC2)cc1C(=O)N(C)Cc1ccc(Cl)cc1Cl,-2.4,-21.6*,i,-6.0,-2.2,-5.0
CC(Sc1nnnn1-c1ccccc1)C(=O)NC1CCCC1 (stereo unspecified),0.1,i,/,5.5,15.8,4.5
NS(=O)(=O)c1cc2c(cc1Cl)NC(CC1CCCC1)NS2(=O)=O (stereo unspecified),0.9,i,i,-0.5,9.6,-4.8
FC(F)(F)c1nc(NCc2ccccc2)c2nnn(Cc3ccccc3)c2n1,8.4*,i,i,-1.9,-8.2,0.7
CCN(CC)c1ccc(C(=O)NNC(=O)CCl)cc1,-2.1,i,i,-2.5,-5.4,-13.0
C#CCOCCOCCOCCNc1nc(N2CCN(C(=O)CCCCCCCCCCNC(=O)[C@@H](CCC(=O)O)n3cc(CCCCCN)nn3)CC2)nc(N2CCN(C(=O)CCCCCCCCCCNC(=O)[C@H](CO)n3cc(CCCCCN)nn3)CC2)n1,0.9,i,i,-0.1,3.5,4.0
CC1CCCN(S(=O)(=O)c2ccc(C(=O)Nc3nnc(-c4ccccn4)o3)cc2)C1 (stereo unspecified),-1.6,i,i,-1.1,3.2,0.4
COc1ccc(CNC(=O)COC(=O)c2cc(-c3ccc(Cl)s3)nc3ccccc23)cc1,9.2*,i,i,-1.6,0.5,1.5
